ABCB1 inh: inhibitors of human ABCB1 transporter, ABCG2 counter-screen; AID 1326; CCRF-Adr cells, JC-1 efflux, flow cytometry; inhibition, % at 6.6 µM; actives 0.067% (n = 190,000); in the data active means inhibition above about 40%;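 further: higher value means more JC-1 retained so stronger ABCB1 efflux block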
Target sequence (P08183 whole entry, looked up): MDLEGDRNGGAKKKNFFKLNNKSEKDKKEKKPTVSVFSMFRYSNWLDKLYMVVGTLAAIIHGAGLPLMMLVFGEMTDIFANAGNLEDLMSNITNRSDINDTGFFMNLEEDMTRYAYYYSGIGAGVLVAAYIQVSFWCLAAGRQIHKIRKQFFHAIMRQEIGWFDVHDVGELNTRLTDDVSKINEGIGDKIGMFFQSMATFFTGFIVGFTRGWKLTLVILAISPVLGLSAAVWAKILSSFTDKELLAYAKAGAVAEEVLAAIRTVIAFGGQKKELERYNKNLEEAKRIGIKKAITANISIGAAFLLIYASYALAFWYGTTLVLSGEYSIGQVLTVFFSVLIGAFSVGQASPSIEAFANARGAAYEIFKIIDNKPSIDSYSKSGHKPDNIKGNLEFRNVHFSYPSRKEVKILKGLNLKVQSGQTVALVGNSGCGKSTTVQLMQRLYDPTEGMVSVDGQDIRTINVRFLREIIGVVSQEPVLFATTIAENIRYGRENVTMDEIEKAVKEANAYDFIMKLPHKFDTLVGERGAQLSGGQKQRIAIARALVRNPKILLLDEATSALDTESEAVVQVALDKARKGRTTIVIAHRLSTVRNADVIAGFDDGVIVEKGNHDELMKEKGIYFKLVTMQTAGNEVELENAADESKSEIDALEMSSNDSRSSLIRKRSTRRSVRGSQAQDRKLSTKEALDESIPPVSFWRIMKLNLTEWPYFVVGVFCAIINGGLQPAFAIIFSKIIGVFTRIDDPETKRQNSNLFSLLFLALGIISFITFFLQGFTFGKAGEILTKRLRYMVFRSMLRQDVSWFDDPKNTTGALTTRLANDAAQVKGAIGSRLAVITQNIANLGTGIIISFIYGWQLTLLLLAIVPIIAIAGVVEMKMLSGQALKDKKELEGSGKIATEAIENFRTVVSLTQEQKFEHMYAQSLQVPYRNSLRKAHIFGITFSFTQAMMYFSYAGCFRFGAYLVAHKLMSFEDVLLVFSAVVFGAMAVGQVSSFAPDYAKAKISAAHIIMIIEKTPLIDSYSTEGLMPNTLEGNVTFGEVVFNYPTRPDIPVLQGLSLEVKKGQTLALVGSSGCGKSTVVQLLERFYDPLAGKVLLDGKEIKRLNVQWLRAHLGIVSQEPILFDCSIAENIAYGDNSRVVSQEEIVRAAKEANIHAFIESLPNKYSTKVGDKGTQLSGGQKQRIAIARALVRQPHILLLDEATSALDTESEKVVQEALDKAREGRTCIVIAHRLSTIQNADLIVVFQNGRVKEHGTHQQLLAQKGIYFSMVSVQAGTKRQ
Diaphorase act: counter-screen for diaphorase-based assays: diaphorase activators and chemical reducers; activation factor at 20 µM; AID 1229; Diaphorase/resazurin coupled assay, resorufin fluorescence, 16 min; stronger effect = higher value; 1 = vehicle wells, 0 = NADH-free wells; actives 0.005% (n = 190,000);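 active means diaphorase activity raised at least twofold by the compound at 20 µM; inactive means activation factor below 2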
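Test system: Clostridium kluyveri diaphorase, purified enzyme. Buffer or medium: 50 mM HEPES pH 7.4 buffer plus MgCl2 and Tween 20. Also added: 0.114 mM NADH and 0.1 mM resazurin, final amounts. Dosing: compound 20 µM once, DMSO 1%. Schedule: 16 min enzyme reaction, ambient temperature. Detection: fluorescence of resorufin, 544 nm excitation, 590 nm emission.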
p47phox inh: inhibitors of human p47phox binding; P14598; p47phox/p22phox peptide binding, fluorescence polarization, 2 h; inhibition, % at 24.7 µM; actives 0.53% (n = 220,000); AID 1274;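 active means inhibition above about 30%, limit read from the data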
ABCG2 inh: blocks JC-1 efflux by human ABCG2 transporter; Q9UNQ0; IgMXP3 cells, flow cytometry; actives 0.1% (n = 190,000); AID 1325; inhibition, % at 6.6 µM;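 active means inhibition above 80%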
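Incubation: cells with compound and JC-1, 10 min at 25 °C, rotating, no wash / Test system: IgMXP3 (ABCG2) plus far-red-tagged CCRF-Adr (ABCB1) cells / Compound dosing: one concentration, 6.6 µM final / Also added: JC-1 fluorescent substrate / Evaluation: efflux inhibition in percent versus controls / Detection: flow cytometry, 530 nm JC-1 signal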
Diaph inh CS: diaphorase inhibition or chemical oxidation counter-screen | diaphorase resazurin-to-resorufin fluorescence, NADH, 16 min; bacterial (C. kluyveri) enzyme, not human | inhibition, % at 20 µM | actives 0.69% (n = 190,000) | AID 1217;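 active means primary screen inhibition at 20 µM above a set limit, cut at about 50% in these data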
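Benchmarks: positive control wells lacking NADH, neutral wells with DMSO only. System: bacterial diaphorase enzyme (C. kluyveri). Input: 0.14 U/mL diaphorase, enzyme working solution. Detection: resorufin fluorescence, excitation 544 nm, emission 590 nm. Times: 16-min room-temperature incubation before reading.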
Efa HMGR inh: E. faecalis class II HMG-CoA reductase inhibition; purified E. faecalis HMGR, NADPH absorbance 340 nm kinetic; inhibition, % at 10 µM; actives 0.41% (n = 190,000);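 active means inhibition above a set limit, the median over all tested compounds plus 3 SD, cut at about 9.5% in these data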;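 further: enzyme runs in reverse so mevalonate oxidation gives rising NADPH absorbance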
Each line names hits and unclear results; the compound was inactive in the other large screens. Shown are actives, neighbours in structure and some others; about 1.6% of the full set was active somewhere.

Cc1ccc(C(=O)NCCc2nc3ccccc3[nH]2)cc1[N+](=O)[O-]	none
Cc1ccccc1NCc1ccc(O)c2ncccc12	Diaph inh CS 92
Clc1ccccc1-c1nc2nc3ccccc3nc2n1-c1ccc2c(c1)OCO2	p47phox inh 174.3
Nc1cc(C(=O)O)ccc1Nc1ccc(F)c(F)c1	p47phox inh 30
CC1(C)NC(=O)N(CC(O)COC2CCCCC2)C1=O (stereo unspecified)	p47phox inh 40.8
Cc1ccc(C)c(NNC(N)=S)c1	none
Cc1cc(=O)n2[nH]c(-c3ccsc3-n3c(C)ccc3C)cc2n1	none (no result: ABCB1 inh, Diaphorase act, ABCG2 inh, Diaph inh CS, Efa HMGR inh)
CN(Cc1ccccc1)c1nc(N)nc(Cl)c1C=O	Efa HMGR inh 13.7
NCCc1ccc(O)c(O)c1	Diaph inh CS 54
COc1ccc(OC)c(NC(=O)CSc2ncccc2C(=O)O)c1	none
CCO[C@@H]1OC(C(=O)Nc2ccccc2)=C[C@H](c2ccc(C(F)(F)F)cc2)[C@H]1CCCO	Efa HMGR inh 12
O=C(CSc1nc2ccccc2c(=O)n1-c1ccccc1)NCc1ccc2c(c1)OCO2	p47phox inh 53
Cc1ccc([N+](=O)[O-])cc1N/C=C1\CCc2ccccc2C1=O	Diaph inh CS 57.9
N=C1S/C(=C\c2ccc(-c3ccccc3C(=O)O)o2)C(=O)N1c1ccc2c(c1)OCO2	Diaph inh CS 67
COc1ccc(-c2cnnc(N/N=C/c3ccc(-c4ccc([N+](=O)[O-])cc4)o3)n2)cc1	p47phox inh 59.6
Cn1c(=O)c2cc(S(=O)(=O)NCCC(=O)NC3CCCCCCC3)ccc2n(C)c1=O	none
CC(C)COC(=O)C1C2C=CC3(CN(C4CCCC4)C(=O)C13)O2 (stereo unspecified)	none
Cc1cccc(NNC(N)=S)c1C	Efa HMGR inh 10
C=CCCc1ccc(C#N)c(SCc2c(C(=O)OCC)c3cc(OC(C)=O)c(Br)cc3n2C)n1	none
CCCn1c(/N=C/c2ccccc2O)nc2ccccc21	none
Clc1ccc(-c2nnc(CSc3nnc(-c4cccs4)o3)o2)cc1	none
Cc1cc(NC(=O)CSc2ccc(-c3ccc4c(c3)OCO4)nn2)no1	none (no result: p47phox inh)
O=S(=O)(Nc1ccc(Cc2ccncc2)cc1)c1ccc(Br)s1	none
O=C(O)c1cccc(Cl)n1	none (no result: ABCB1 inh, Diaphorase act, ABCG2 inh, Diaph inh CS, Efa HMGR inh)
CCNc1cc(N2CCCC2)ccc1[N+](=O)[O-]	none
CCOC(=O)NC1(Nc2cccc(Cl)c2)Oc2ccccc2O1	Diaph inh CS 55
COC(=O)COc1ccc(NC(=O)Cn2nc(-c3ccccc3)c3ccccc3c2=O)cc1	none
Cc1c(C(=O)N/N=C/c2ccc(-c3ccccc3[N+](=O)[O-])o2)sc(N)c1C#N	none
CSc1ccc(/C=N/NC(=O)c2ccccc2Cl)cc1	Diaph inh CS 58
CCCCc1c(C)c(C#N)c2[nH]c3ccccc3n2c1=O	none
O=C(N/N=C1/C(=O)c2cccc3cccc1c23)c1ccc(Cl)cc1	p47phox inh 48, Diaph inh CS 68
CCOC(=O)/C(C#N)=C\c1ccc(O)c(OC)c1	none
c1ccc(Nc2ccc3c4c(cccc24)CC3)cc1	none
S=C(Nc1ccc(Cl)cc1)Nc1cccc2cnccc12	Diaph inh CS 51
O=C(NC(c1ccc(Cl)cc1)c1cc(Cl)c2cccnc2c1O)c1cccnc1 (stereo unspecified)	p47phox inh 32
Clc1ccccc1Cc1noc(CN2CCN(c3cnccn3)CC2)n1	p47phox inh 32
NS(=O)(=O)c1ccc(NC(=O)COC(=O)C2CC(=O)N(Cc3ccccc3)C2)cc1 (stereo unspecified)	Efa HMGR inh 11
CCN(Cc1ccncc1)Cc1c(O)ccc2cc(Br)ccc12	Efa HMGR inh 15.4
c1csc(-c2nc3nc4ccccc4nc3n2Cc2ccc3c(c2)OCO3)c1	none
COc1nc(N/N=C/c2ccc(-c3cccc([N+](=O)[O-])c3)o2)nc(N2CCOCC2)n1	p47phox inh 76.1
C=CCn1cnc2c(nnn2-c2cc(C)cc(C)c2)c1=O	none
COc1ccc(NCc2nnc(SCCN3CCCCC3)n2-c2ccc(C)cc2)cc1	Efa HMGR inh 17
CC1(C)NC(=O)N(CC(O)CN2CCCCC2)C1=O (stereo unspecified)	none
Cc1ccccc1CN1C(=O)c2ccccc2Sc2ccc(C(=O)O)cc21	none
Cc1oc(-c2ccc(F)cc2)cc1-c1nn2c(-c3ccoc3C)nnc2s1	Diaph inh CS 58 (no result: ABCB1 inh, p47phox inh, ABCG2 inh, Efa HMGR inh)
Cc1nn(C)c(C(=O)N/N=C/c2cccc3ccccc23)c1Cl	none
CCOC(=O)c1c(C)sc2c1N(C(=O)CN1CCOCC1)c1cc(Cl)ccc1S2	Diaph inh CS 57
COc1ccc(C)cc1S(=O)(=O)N(CC(=O)N1CCOCC1)Cc1ccccc1	none
Cc1ccc(N2NC(=O)/C(=C/c3ccc(-c4ccc(Cl)c(C(=O)O)c4)o3)C2=O)cc1	none
CCOC(=O)NC(=O)/C(C#N)=N\Nc1cccc(Cl)c1	none (no result: ABCB1 inh, Diaphorase act, ABCG2 inh, Diaph inh CS, Efa HMGR inh)
COc1cccc(/C=N/NC(=O)CNC(=O)COc2ccccc2)c1O	p47phox inh 82 (no result: ABCB1 inh, Diaphorase act, ABCG2 inh, Diaph inh CS, Efa HMGR inh)
COc1ccc(/C=C/C(=O)NNc2cc(=O)n(C)c(=O)n2C)cc1OC	none (no result: ABCB1 inh, Diaphorase act, ABCG2 inh, Diaph inh CS, Efa HMGR inh)
Nc1cc(Cl)ccc1N1C(=O)CCC1=O	p47phox inh 30.9 (no result: ABCB1 inh, Diaphorase act, ABCG2 inh, Diaph inh CS, Efa HMGR inh)
CC(=O)NCc1ccc(-c2nc3ccccc3s2)cc1	none
COc1ccc(N(C(=O)Cn2nnc(-c3ccccc3F)n2)C(C(=O)NCC2CCCO2)c2ccc(Cl)cc2)cc1 (stereo unspecified)	none
CCOCC(=O)Nc1ccccc1C(=O)N1CCOCC1	none
O=C(Cn1cncn1)N/N=C/c1cccc2ccccc12	none
Cc1ccc(S(=O)(=O)Nc2ccc(O)c3ncccc23)cc1	Diaph inh CS 57.4
Oc1ccc(-c2csc(Nc3ncccn3)n2)c(O)c1	none
COc1ccc(/C=N/Nc2nn3cnnc3c3ccccc23)cc1	none (no result: ABCB1 inh, Diaphorase act, ABCG2 inh, Diaph inh CS, Efa HMGR inh)
Cc1ccc(S(=O)(=O)/C(C#N)=C/c2c(N3CCC(C(N)=O)CC3)nc3ccccn3c2=O)cc1	Efa HMGR inh 11.2
CCCCOC(=O)c1ccc(NC(=O)c2c(OC)cccc2OC)cc1	p47phox inh 37.5
OCCC1CN(Cc2ccc3ncccc3c2)CCN1Cc1ccccc1 (stereo unspecified)	none
CCCCCn1c(NC(=O)c2ccco2)c(S(=O)(=O)c2ccc(C)cc2)c2nc3ccccc3nc21	none
O=C(OCc1nc2ccccc2[nH]1)C12CC3CC(CC(C3)C1)C2	none
